Compounds with a hit are over-represented: about 2.3% of the library has one in this group of screens.
TRPC4 potent – positive allosteric modulators of TRPC4, primary screen, cell-based, mouse TRPC4beta, HEK293 mu-opioid, Fluo-4 calcium; Short transient receptor potential channel 4 (Mus musculus), Q9QUQ5; DAMGO EC20, Fluo-4 Ca2+ flux; stronger effect = higher value; B-score at 10 µM; 310,000 compounds, 0.42% hits;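 active = B-score of calcium response area above 5 SD of library B-scores, with initial fluorescence ratio within 5 SD of library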;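 also: B-score of integrated fluorescence ratio over time as area under calcium response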
Target sequence (Q9QUQ5 whole entry, looked up): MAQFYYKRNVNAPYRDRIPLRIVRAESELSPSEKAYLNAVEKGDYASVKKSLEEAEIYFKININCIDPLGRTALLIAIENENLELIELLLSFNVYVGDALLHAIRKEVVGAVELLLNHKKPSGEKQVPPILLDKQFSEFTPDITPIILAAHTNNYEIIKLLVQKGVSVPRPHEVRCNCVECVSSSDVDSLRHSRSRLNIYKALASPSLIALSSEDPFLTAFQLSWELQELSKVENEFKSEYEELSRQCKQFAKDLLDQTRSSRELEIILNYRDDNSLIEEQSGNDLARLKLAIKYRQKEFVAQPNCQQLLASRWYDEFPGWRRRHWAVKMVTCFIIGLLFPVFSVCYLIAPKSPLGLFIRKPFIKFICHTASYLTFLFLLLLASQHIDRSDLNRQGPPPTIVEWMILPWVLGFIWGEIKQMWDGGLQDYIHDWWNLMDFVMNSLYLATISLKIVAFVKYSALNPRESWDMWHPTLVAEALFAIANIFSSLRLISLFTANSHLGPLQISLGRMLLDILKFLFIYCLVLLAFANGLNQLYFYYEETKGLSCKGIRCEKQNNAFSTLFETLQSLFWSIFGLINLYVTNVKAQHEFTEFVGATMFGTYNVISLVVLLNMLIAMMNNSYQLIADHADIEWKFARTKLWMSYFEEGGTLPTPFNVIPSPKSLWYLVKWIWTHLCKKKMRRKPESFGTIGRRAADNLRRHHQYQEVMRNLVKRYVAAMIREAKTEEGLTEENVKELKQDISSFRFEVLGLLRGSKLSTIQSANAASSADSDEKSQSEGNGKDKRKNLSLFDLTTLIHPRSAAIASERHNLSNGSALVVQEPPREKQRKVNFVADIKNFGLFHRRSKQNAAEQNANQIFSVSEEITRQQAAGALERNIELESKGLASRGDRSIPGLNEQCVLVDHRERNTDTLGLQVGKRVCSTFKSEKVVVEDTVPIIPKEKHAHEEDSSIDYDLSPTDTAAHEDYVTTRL
TRPC6 activator – mouse TRPC6 channel activators, primary screen, cell-based, HEK293, membrane potential dye | Short transient receptor potential channel 6 (Mus musculus), Q61143 | HEK293-TRPC6 membrane potential dye fluorescence; stronger effect = higher value | B-score at 10 µM | 310,000 compounds, 0.13% hits | AID 2550, 2010;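 active = B-score of the integrated fluorescence ratio above library mean plus 3 SD, and starting fluorescence ratio within library mean plus 5 SD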;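 also: higher score means more depolarization so channel activation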
TRPC4 act – activators of mouse TRPC4 channel, primary screen, Fluo4 calcium, HEK293 TRPC4beta/mu-opioid cells | 310,000 compounds, 0.49% hits | B-score at 10 µM | Fluo4 calcium fluorescence; stronger effect = higher value | AID 2237, 2010;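 active = B-score above 5 SD of library B-scores, and initial fluorescence ratio not above library mean plus 5 SD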;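 also: positive B-score marks a calcium rise read as TRPC4 activation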
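Assay system: HEK293 stable line with TRPC4beta plus mu-opioid receptor; schedule: 45 min room-temperature Fluo4 loading, 110 s read; technique: kinetic Fluo4 calcium fluorescence; evaluation: integrated baseline-normalised fluorescence ratio, converted to per-well B score; controls: buffer (low) and maximal DAMGO (high)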
TRPC4 inh – inhibitors of mouse TRPC4 channel, primary screen, Fluo4 calcium, HEK293 TRPC4beta/mu-opioid cells. B-score at 10 µM. 300,000 compounds, 0.39% hits. DAMGO-evoked Fluo4 calcium flux; stronger effect = lower value. AID 2247, 2010;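 active = B-score over 3 SD under the library average, no early fluorescence shift, positive overall ratio signal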
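Test system – stable TRPC4beta/mu-opioid receptor HEK293 cells · Probe or stimulus – DAMGO, a submaximal dose followed by a maximal one · Dosing – one concentration per compound · Signal – Fluo4 calcium fluorescence by kinetic imaging, 5 s 1 Hz baseline · Evaluation – per-well B score of integrated baseline-normalized Fluo4 ratio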
TRPC6 inhibitor – mouse TRPC6 channel inhibitors, primary screen, cell-based, HEK293, membrane potential dye; B-score at 10 µM; Short transient receptor potential channel 6 (Mus musculus), Q61143; ACh-evoked depolarization; stronger effect = lower value; 310,000 compounds, 1.1% hits; AID 2553, 2010;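 active = B-score under library mean minus 3 SD, initial fluorescence not abnormally high, positive integrated signal ratio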;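 also: B-score derived from integrated fluorescence ratio over the kinetic read; more negative B-score means stronger inhibition of depolarization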
TRPC4 sel inh 2 – second selectivity test of TRPC6 inhibitors: effect on mouse TRPC4; shares compounds with TRPC6 inhibitor; HEK293 TRPC4/MOR, membrane potential dye fluorescence; channel activated by saturating DAMGO dose; inhibition, % at 10 µM; 920 compounds, 42% hits; AID 2776;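 active = compounds whose fluorescence signal differed from control wells by over 3 SD, either direction, in both duplicate plates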
TRPC4 spec – mouse TRPC4 modulation by TRPC6 hits, confirmation, selectivity assay for TRPC6 inhibitor project, cell-based, HEK293 TRPC4/mu-opioid, membrane potential dye. shares compounds with TRPC6 inhibitor. membrane potential fluorescence. activity change, negative = inhibition, % at 10 µM. 920 compounds, 61% hits;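 active = rise or fall in signal beyond 3 SD of buffer-only wells in both replicate plates, either sign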;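 also: integrated kinetic ratio of fluorescence range over baseline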
HEK293 MPD ctr 2-1 – nonspecific membrane potential effects, parental HEK293, confirmation, counter-screen for TRPC6 inhibitor project, cell-based, second counter screen; parental HEK293 membrane potential dye fluorescence; maximal acetylcholine challenge after compound addition; shares compounds with TRPC6 inhibitor; signal change vs control, % at 10 µM; 920 compounds, 31% hits;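 active = membrane potential signal moving either way by over 3 SD of the maximum-effect control, in both duplicate plates, meaning non-specific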
HEK293 MPD ctr-1 – membrane potential modulation in parental HEK293, confirmation, counter-screen for TRPC6 inhibitor project, cell-based; 920 compounds, 60% hits; membrane potential signal change, % at 10 µM; shares compounds with TRPC6 inhibitor; parental HEK293 membrane potential dye fluorescence; AID 2780, 2010;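 active = membrane potential signal shifting up or down by more than 3 SD of buffer-only wells, on both duplicate plates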
HEK293 MPD ctr-2 – parental HEK293 membrane potential modulation, confirmation, counter-screen for TRPC6 modulator project, cell-based. shares compounds with TRPC6 inhibitor. membrane potential dye fluorescence. membrane potential signal change, % at 10 µM. 2,400 compounds, 51% hits. AID 488924, 2010;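 active = membrane potential signal moves up or down beyond 5 SD from buffer-only wells, on both duplicate plates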
HEK293 MPD ctr 2-2 – second check of TRPC6 modulator effects in parental HEK293 cells | membrane potential dye fluorescence; after compound, maximal acetylcholine stimulation | AID 488926 | shares compounds with TRPC6 inhibitor | inhibition, % at 10 µM | 2,400 compounds, 14% hits;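 active = membrane potential signal drops by more than 5 SD from the mean control signal, in both duplicate plates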;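 also: plate controls were acetylcholine ECmax control wells for no effect and buffer only wells for full effect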
TRPC4 ctr mod – TRPC4 modulation by TRPC6 hit compounds, confirmation, selectivity assay for TRPC6 modulator project, cell-based, HEK293 TRPC4/mu-opioid, membrane potential dye, mouse; membrane potential fluorescence; percent change from control (negative = decrease, positive = increase), % at 10 µM; AID 488927, 2010; 2,400 compounds, 69% hits; shares compounds with TRPC6 inhibitor;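 active = membrane potential signal moved up or down beyond 5 SD of buffer control wells, in both duplicate plates, actives on both sides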;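 also: plate controls were assay buffer wells for no effect and DAMGO maximal-effect wells for full effect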
TRPC4/MOR inh 2 – second check of whether TRPC6 modulators also affect mouse TRPC4. 2,400 compounds, 55% hits. inhibition, % at 10 µM. HEK293 TRPC4/mu-opioid, membrane potential dye fluorescence; stimulated with maximal-effect DAMGO. shares compounds with TRPC6 inhibitor;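 active = drop in membrane potential signal beyond 5 SD of the control wells in both duplicate plates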;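 also: TRPC4 counter screen for TRPC6 hits run under conditions tuned for TRPC6 not TRPC4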
TRPC6 block conf – mouse TRPC6 channel inhibitors, confirmation, HEK293 cells, membrane potential dye, duplicate | shares compounds with TRPC6 inhibitor | ACh-evoked depolarization | inhibition, % at 10 µM | 3,300 compounds, 43% hits;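 active = fluorescence ratio falls more than 5 SD below the full-stimulation control mean, in both duplicate runs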;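 also: integrated fluorescence ratio of peak minus minimum over baseline after agonist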
TRPC6 act conf – mouse TRPC6 channel activators, confirmation, HEK293 cells, membrane potential dye, duplicate; shares compounds with TRPC6 inhibitor; HEK293-TRPC6 membrane potential dye fluorescence, FDSS; activation, % at 10 µM; 2,800 compounds, 11% hits;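 active = ratio signal rise beyond 5 SD above unstimulated control wells' mean, seen in both duplicate runs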;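 also: plate controls were buffer EC0 wells for no effect and acetylcholine ECmax response for full effect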
Starred values were filed as active, the others as inactive; i = inactive; · = no result shown; + = active, no number.

SMILES	TRPC4 potent	TRPC6 activator	TRPC4 act	TRPC4 inh	TRPC6 inhibitor	HEK293 MPD ctr-2	HEK293 MPD ctr 2-2	TRPC4 ctr mod	TRPC4/MOR inh 2	TRPC6 block conf	TRPC6 act conf	others
c1csc(-c2nc3ccccn3c2NC2CCCCC2)c1	i	i	i	i	i	·	·	·	·	·	·
COc1ccc([C@@H]2[C@@H]3C(=O)N(C(C)(C)C)C(=O)[C@@H]3[C@]3(Cc4ccccc4)C(=O)N(c4ccc(Br)cc4)C(=O)N23)cc1	i	i	i	i	-6.1*	i	i	i	i	i	i
Cc1ccc(SCC(=O)N(C)CC(=O)Nc2cccc(F)c2)c(C)c1	i	i	i	i	i	·	·	·	·	·	·
COc1ccc(-c2nc(C#N)c(NCCCN(C)C)o2)cc1OC	i	i	i	i	-6.4*	i	i	i	i	i	i
Cc1ccccc1N(C(=O)c1snc(C(N)=O)c1N)C(C(=O)NCC1CCCO1)c1ccc(N(C)C)cc1 (centres undefined)	i	i	i	i	i	·	·	·	·	·	·
COC(=O)C1=NN(C(=O)c2ccc(C)cc2)C(O)(c2ccc(Cl)cc2)C1 (centres undefined)	i	34*	102*	i	-6.6*	421%*	i	82%*	i	77%*	298%*
CC(C)CCNC(=O)CN(Cc1ccccc1)C(=O)CCC(=O)Nc1ccccn1	i	i	i	i	i	·	·	·	·	·	·
CC(C)Oc1ccc(C(=O)NC2CCCCC2)cc1	i	i	i	i	i	·	·	·	·	·	·
Cc1cc(/C=C2\SC(=S)NC2=O)c(C)n1-c1ccc(O)cc1	i	27*	i	i	i	450%*	i	70%*	i	i	126%*
O=C(COC(=O)c1ccc(NC(=O)C2CC=CCC2C(=O)O)cc1)c1ccccc1 (centres undefined)	i	i	i	i	i	·	·	·	·	·	·
CCn1ccc2cc(OC)ccc2c1=S	i	i	i	i	i	·	·	·	·	·	·
O=C1C2CCCN2C(c2cccs2)N1c1ccc(F)cc1 (centres undefined)	i	i	i	i	i	·	·	·	·	·	·
O=C1NC(=Nc2ccccc2Cl)S/C1=C\c1cccc([N+](=O)[O-])c1O	i	i	i	i	-6*	i	i	-12%*	65%*	i	i
Cc1nc([N+](=O)[O-])c(C(=O)OCc2cccc(Br)c2)n1C	i	i	i	i	i	·	·	·	·	·	·
Cc1ccc(C(C(=O)NC(C)(C)C)N(Cc2ccco2)C(=O)CCC(=O)Nc2ccccn2)cc1 (centres undefined)	i	i	i	i	i	·	·	·	·	·	·
NCC12CC3CC(C1)CC(c1ccc(Cl)cc1)(C3)C2	i	i	61*	i	-7.1*	·	·	·	·	72%*	i	TRPC4 sel inh 2=31%*;TRPC4 spec=i;HEK293 MPD ctr 2-1=i;HEK293 MPD ctr-1=-136%*
CCc1ccc(NC(=O)C2CCN(S(=O)(=O)c3cnc[nH]3)CC2)cc1	i	i	i	i	i	·	·	·	·	·	·
Cc1cc(C)n2nc(C(=O)Nc3ccc(S(=O)(=O)N(C)C)cc3)nc2n1	i	i	i	i	-6*	-247%*	i	-41%*	36%*	i	i
CC1CCCN(S(=O)(=O)c2ccc(NC(=O)CNC3CCCC3)cc2)C1 (centres undefined)	i	i	i	i	-6.7*	·	·	·	·	i	i	TRPC4 sel inh 2=54%*;TRPC4 spec=i;HEK293 MPD ctr 2-1=i;HEK293 MPD ctr-1=3.2%*
CCOC(=O)N1CCC(N2CCN(CCC(C)C)C(CCO)C2)CC1 (centres undefined)	i	i	i	i	-7.6*	·	·	·	·	64%*	·	TRPC4 sel inh 2=i;TRPC4 spec=9.0%*;HEK293 MPD ctr 2-1=-4.0%*;HEK293 MPD ctr-1=1.5%*
COCCC(=O)N1CCC(Oc2ccc(C(=O)N3CCCCC3CCO)cc2)CC1 (centres undefined)	i	i	i	i	i	·	·	·	·	·	·
NCCc1nnc(SCc2ccccc2Cl)o1	i	i	i	i	i	·	·	·	·	·	·
CCN(CC)CCCN(C(=O)c1ccc(OC)cc1)c1nc(-c2ccc(OC)cc2)cs1	i	i	i	i	-9.1*	·	·	·	·	77%*	i	TRPC4 sel inh 2=24%*;TRPC4 spec=-18%*;HEK293 MPD ctr 2-1=i;HEK293 MPD ctr-1=i
